The source of these data is ChEMBL document CHEMBL1136894, “New antituberculotics originated from salicylanilides with promising in vitro activity against atypical mycobacterial strains” (Bioorg Med Chem, 2009).

In brackets after ≈: the same amount, converted by molar mass.

For data set [1], the system named is Mycobacterium avium. Briefly: Antimycobacterial activity against Mycobacterium avium CNCTC My 330/88 after 21 days. The following applies: CNCTC My 330/88, 504 h. The format is functional. Put shortly: (§1)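 Broth dilution in Sula semisynthetic medium, compounds added as DMSO solutions at 250, 125, 62, 32, 16, 8, 4, 2 and 1. Strains came from the Czech National Collection of Type Cultures; the M. tuberculosis inoculum was diluted 10^-3. Cultures were incubated at 37 °C, and MIC was read after 7, 14 and 21 days.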

Data set [2] deals with Mycobacterium avium. The data set is described as follows: Antimycobacterial activity against Mycobacterium avium CNCTC My 330/88 after 14 days. The data set is classed as functional. Conditions: CNCTC My 330/88, 336 h. Put shortly: as §1
Data set [3] deals with Mycobacterium tuberculosis. The data set is described as follows: Antimycobacterial activity against Mycobacterium tuberculosis CNCTC My 331/88 after 14 days. The data set is classed as functional. The following applies: CNCTC My 331/88, 336 h. Put shortly:
as §1

Data set [4] deals with Mycobacterium tuberculosis. Briefly: Antimycobacterial activity against Mycobacterium tuberculosis CNCTC My 331/88 after 21 days. The format is functional. The following applies: CNCTC My 331/88, 504 h. In outline:
as §1

The subject of data set [5] is Mycobacterium kansasii. Briefly: Antimycobacterial activity against Mycobacterium kansasii isolate 6509/96 after 14 days. The data set is classed as functional. The following applies: isolate 6509/96, 336 h. Put shortly:
(§2)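 Compounds were added as DMSO solutions to Sula semisynthetic medium at 250, 125, 62, 32, 16, 8, 4, 2 and 1 µmol/L. Two M. kansasii strains were used: CNCTC My 235/80 and clinical isolate 6509/96, each with strain dilution 10^-4. Incubation was at 37 °C, and MIC was read at 7, 14 and 21 days.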

Data set [6] is described as follows: Lipophilicity, log K by HPLC. The format is physicochemical. Put shortly: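 Capacity factors k were measured by RP-HPLC and log k was calculated from them.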
Data set [7] relates to Mycobacterium kansasii. Briefly: Antimycobacterial activity against Mycobacterium kansasii isolate 6509/96 after 7 days. The data set is classed as functional. Conditions: isolate 6509/96, 168 h. In outline:
as §2

Data set [8] relates to Mycobacterium kansasii. The data set is described as follows: Antimycobacterial activity against Mycobacterium kansasii CNCTC My 235/80 after 14 days. The format is functional. Conditions: CNCTC My 235/80, 336 h. In outline:
as §2

The test system of data set [9] is Mycobacterium kansasii. Briefly: Antimycobacterial activity against Mycobacterium kansasii CNCTC My 235/80 after 7 days. The data set is classed as functional. The following applies: CNCTC My 235/80, 168 h. Put shortly:
as §2

Data set [10] has as its system Mycobacterium kansasii. The data set is described as follows: Antimycobacterial activity against Mycobacterium kansasii CNCTC My 235/80 after 21 days. The data set is classed as functional. The following applies: CNCTC My 235/80, 504 h. Put shortly:
as §2

The test system of data set [11] is Mycobacterium kansasii. Briefly: Antimycobacterial activity against Mycobacterium kansasii isolate 6509/96 after 21 days. The data set is classed as functional. Conditions: isolate 6509/96, 504 h. In outline:
as §2

In general, MIC refers to the least concentration at which growth counts as inhibited. A high value points to weaker potency. As to `O=C(N[C@H](Cc1ccccc1)C(=O)Oc1ccc(Cl)cc1C(=O)Nc1ccc(Cl)cc1)OCc1ccccc1`, the MIC in data set [1] turned out to be 16 µM (≈ 9.01 µg/mL); in data set [2], 16 µM (≈ 9.01 µg/mL); in data set [3], 4 µM (≈ 2.25 µg/mL); in data set [4], 4 µM (≈ 2.25 µg/mL); in [5], 8 µM (≈ 4.51 µg/mL); in data set [7] it was 8 µM (≈ 4.51 µg/mL). Further, the minimum inhibitory concentration (MIC) was 8 µM (≈ 4.51 µg/mL) in data set [8], 8 µM (≈ 4.51 µg/mL) in [9], 8 µM (≈ 4.51 µg/mL) in [10] and 16 µM (≈ 9.01 µg/mL) in data set [11]. In [6], the “log K” value was found to be 1.0678.

`C[C@@H](NC(=O)OCc1ccccc1)C(=O)Oc1ccc(Cl)cc1C(=O)Nc1ccc(Cl)c(Cl)c1`: the minimal inhibitory concentration (MIC) in data set [1] amounted to 32 µM (≈ 16.7 µg/mL); in data set [2], 16 µM (≈ 8.35 µg/mL); in data set [3], 2 µM (≈ 1.04 µg/mL); in data set [4], 4 µM (≈ 2.09 µg/mL); in [5], 8 µM (≈ 4.17 µg/mL); in [7], 4 µM (≈ 2.09 µg/mL). The minimum inhibitory concentration (MIC) in data set [8] is 8 µM (≈ 4.17 µg/mL); in data set [9], 8 µM (≈ 4.17 µg/mL); in data set [10], 16 µM (≈ 8.35 µg/mL); in data set [11] it was 8 µM (≈ 4.17 µg/mL). Further, the “log K” value in data set [6] is on record as 0.938.

As for `O=C(N[C@@H](Cc1ccccc1)C(=O)Oc1ccc(Cl)cc1C(=O)Nc1ccc(Cl)cc1)OCc1ccccc1`, the minimal inhibitory concentration (MIC) worked out at 16 µM (≈ 9.01 µg/mL) in data set [1]; 16 µM (≈ 9.01 µg/mL) in data set [2]; 4 µM (≈ 2.25 µg/mL) in data set [3]; 4 µM (≈ 2.25 µg/mL) in data set [4]; 16 µM (≈ 9.01 µg/mL) in data set [5]; 8 µM (≈ 4.51 µg/mL) in data set [7]. Also, the MIC is 16 µM (≈ 9.01 µg/mL) in data set [8], 8 µM (≈ 4.51 µg/mL) in data set [9], 16 µM (≈ 9.01 µg/mL) in data set [10] and 16 µM (≈ 9.01 µg/mL) in [11]. Further, the “log K” value in [6] turned out to be 1.0971.

On to `C[C@@H](NC(=O)OCc1ccccc1)C(=O)Oc1ccc(Cl)cc1C(=O)Nc1ccc(Br)cc1`, for which the MIC in data set [1] came to 16 µM (≈ 8.51 µg/mL); in data set [2], 16 µM (≈ 8.51 µg/mL); in data set [3], 2 µM (≈ 1.06 µg/mL); in data set [4], 4 µM (≈ 2.13 µg/mL); in data set [5] it was 16 µM (≈ 8.51 µg/mL); in [7], 8 µM (≈ 4.25 µg/mL). Further, the minimum inhibitory concentration (MIC) in [8] was 8 µM (≈ 4.25 µg/mL); in data set [9] it was 4 µM (≈ 2.13 µg/mL); in [10], 8 µM (≈ 4.25 µg/mL); in data set [11], 16 µM (≈ 8.51 µg/mL). The “log K” value in data set [6] was 0.7527.

`O=C(N[C@@H](Cc1ccccc1)C(=O)Oc1ccc(Cl)cc1C(=O)Nc1ccc(Br)cc1)OCc1ccccc1`: the MIC in [1] was 16 µM (≈ 9.73 µg/mL); in [2] it was 16 µM (≈ 9.73 µg/mL); in data set [3], 4 µM (≈ 2.43 µg/mL); in [4] it was 8 µM (≈ 4.86 µg/mL); in data set [5], 16 µM (≈ 9.73 µg/mL); in data set [7], 16 µM (≈ 9.73 µg/mL). The MIC came to 8 µM (≈ 4.86 µg/mL) in data set [8], 4 µM (≈ 2.43 µg/mL) in [9], 8 µM (≈ 4.86 µg/mL) in data set [10] and 16 µM (≈ 9.73 µg/mL) in [11]. The “log K” value in [6] came out at 1.1258.

In the case of `C[C@@H](NC(=O)OCc1ccccc1)C(=O)Oc1cc(Cl)ccc1C(=O)Nc1ccc(Cl)cc1`, the MIC stood at 16 µM (≈ 7.8 µg/mL) in data set [1]; 16 µM (≈ 7.8 µg/mL) in data set [2]; 4 µM (≈ 1.95 µg/mL) in [3]; 8 µM (≈ 3.9 µg/mL) in data set [4]; 8 µM (≈ 3.9 µg/mL) in [5]; 4 µM (≈ 1.95 µg/mL) in data set [7]. The minimum inhibitory concentration (MIC) is 8 µM (≈ 3.9 µg/mL) in data set [8], 8 µM (≈ 3.9 µg/mL) in data set [9], 8 µM (≈ 3.9 µg/mL) in data set [10] and 16 µM (≈ 7.8 µg/mL) in data set [11]. The “log K” value in [6] is listed as 0.6334.

In the case of `O=C(N[C@H](Cc1ccccc1)C(=O)Oc1ccc(Cl)cc1C(=O)Nc1ccc(Cl)c(Cl)c1)OCc1ccccc1`, the MIC stood at 32 µM (≈ 19.1 µg/mL) in data set [1]; 16 µM (≈ 9.57 µg/mL) in data set [2]; 2 µM (≈ 1.2 µg/mL) in data set [3]; 2 µM (≈ 1.2 µg/mL) in data set [4]; 8 µM (≈ 4.78 µg/mL) in [5]; 8 µM (≈ 4.78 µg/mL) in [7]. The minimal inhibitory concentration (MIC) was 4 µM (≈ 2.39 µg/mL) in data set [8], 4 µM (≈ 2.39 µg/mL) in data set [9], 8 µM (≈ 4.78 µg/mL) in data set [10] and 8 µM (≈ 4.78 µg/mL) in [11]. In addition, the “log K” value in [6] was 1.303.

As to `C[C@H](NC(=O)OCc1ccccc1)C(=O)Oc1ccc(Cl)cc1C(=O)Nc1ccc(Cl)c(Cl)c1`, the MIC in [1] turned out to be 32 µM (≈ 16.7 µg/mL); in data set [2], 16 µM (≈ 8.35 µg/mL); in data set [3], 2 µM (≈ 1.04 µg/mL); in [4], 4 µM (≈ 2.09 µg/mL); in data set [5], 16 µM (≈ 8.35 µg/mL); in data set [7] it was 8 µM (≈ 4.17 µg/mL). Further, the MIC in [8] amounted to 4 µM (≈ 2.09 µg/mL); in data set [9], 4 µM (≈ 2.09 µg/mL); in [10] it was 8 µM (≈ 4.17 µg/mL); in [11] it was 16 µM (≈ 8.35 µg/mL). Besides, the “log K” value in [6] stood at 0.9408.

For the molecule `CC(C)[C@H](NC(=O)OCc1ccccc1)C(=O)Oc1ccc(Cl)cc1C(=O)Nc1cccc(Cl)c1`, the MIC in [1] came to 16 µM (≈ 8.25 µg/mL); in [2] it was 16 µM (≈ 8.25 µg/mL); in [3], 4 µM (≈ 2.06 µg/mL); in data set [4], 4 µM (≈ 2.06 µg/mL); in data set [5] it was 16 µM (≈ 8.25 µg/mL); in data set [7], 8 µM (≈ 4.12 µg/mL). In addition, the minimal inhibitory concentration (MIC) amounted to 16 µM (≈ 8.25 µg/mL) in data set [8], 8 µM (≈ 4.12 µg/mL) in data set [9], 16 µM (≈ 8.25 µg/mL) in [10] and 16 µM (≈ 8.25 µg/mL) in [11]. In addition, the “log K” value in data set [6] came out at 0.8972.
